According to ChEMBL document CHEMBL1150073, “Cytotoxic cyclolignans from Koelreuteria henryi” (J Nat Prod, 1994):
Values after ≈ are worked out from the molar mass of the structure shown.

How the values were obtained:
SK-OV-3 = assay: Cytotoxicity against human SKOV3 cells by MTT assay; format: functional; conditions: for EC50: Homo sapiens, SK-OV-3, read-out: ED50 (the source's name)
How it was run: (§1)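 Human solid tumour lines tested at the Purdue Cancer Center cell culture laboratory using a standard MTT viability method, with adriamycin run as the control substance.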

A-431 = assay: Cytotoxicity against human A431 cells by MTT assay; format: functional; conditions: for EC50: Homo sapiens, A-431, read-out: ED50 (the source's name); how it was run: as §1
A549 = assay: Cytotoxicity against human A549 cells by MTT assay; format: functional; conditions: for EC50: Homo sapiens, A549, read-out: ED50 (the source's name); how it was run: as §1
MCF7 = assay: Cytotoxicity against human MCF7 cells by MTT assay; format: functional; conditions: for EC50: Homo sapiens, MCF7, read-out: ED50 (the source's name); how it was run: as §1
SK-MEL-5 = assay: Cytotoxicity against human SK-MEL-5 cells by MTT assay; format: functional; conditions: for EC50: Homo sapiens, SK-MEL-5, read-out: ED50 (the source's name); how it was run: as §1
PC-3 = assay: Cytotoxicity against human PC3 cells by MTT assay; format: functional; conditions: for EC50: Homo sapiens, PC-3, read-out: ED50 (the source's name); how it was run: as §1
[1] = Inhibition of bovine brain tubulin polymerization by turbidity assay; parameters: species or system Bos taurus
How it was run: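 Microtubule protein isolated from bovine brain, 1 mg/ml, with 1 mM GTP and graded inhibitor concentrations. Turbidity increase read at 340 nm over 30 min at 37°. Positive control contained MTP plus GTP; negative control contained MTP only.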

[2] = Inhibition of bovine brain tubulin polymerization by sedimentation assay; parameters: species or system Bos taurus
How it was run: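 Microtubule protein from bovine brain (1 mg/ml) with 1 mM GTP and varying inhibitor levels, incubated 30 min at 37°. Microtubules pelleted at 100,000 g for 5 min. Supernatant protein measured by BCA. Sedimented protein calculated relative to the positive control (MTP+GTP) and negative control (MTP alone).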

A498 = assay: Cytotoxicity against human A498 cells by MTT assay; format: functional; conditions: for EC50: Homo sapiens, A498, read-out: ED50 (the source's name); how it was run: as §1
HT-29 = assay: Cytotoxicity against human HT-29 cells by MTT assay; format: functional; conditions: for EC50: Homo sapiens, HT-29, read-out: ED50 (the source's name); how it was run: as §1

SMILES	EC50 (SK-OV-3)	EC50 (A-431)	EC50 (A549)	EC50 (MCF7)	EC50 (SK-MEL-5)	EC50 (PC-3)	IC50 [1]	IC50 [2]	EC50 (A498)	EC50 (HT-29)	ED50 (SK-OV-3)	ED50 (A-431)	ED50 (A549)	ED50 (MCF7)	ED50 (SK-MEL-5)	ED50 (PC-3)	ED50 (A498)	ED50 (HT-29)
COc1cc(-c2c3c(cc4cc5c(cc24)OCO5)COC3=O)cc2c1OCO2	0.0067 µg/mL (≈ 0.0177 µM)	0.18 µg/mL (≈ 0.476 µM)	0.049 µg/mL (≈ 0.13 µM)	9.7 µg/mL (≈ 25.6 µM)	0.0035 µg/mL (≈ 0.00925 µM)	0.15 µg/mL (≈ 0.396 µM)	5 µM	20 µM	0.078 µg/mL (≈ 0.206 µM)	0.29 µg/mL (≈ 0.767 µM)								
COc1cc([C@@H]2c3cc4c(cc3C[C@H]3COC(=O)[C@H]32)OCO4)cc2c1OCO2	0.832 µg/mL (≈ 2.18 µM)	0.96 µg/mL (≈ 2.51 µM)	0.46 µg/mL (≈ 1.2 µM)	4.1 µg/mL (≈ 10.7 µM)	0.77 µg/mL (≈ 2.01 µM)	3.1 µg/mL (≈ 8.11 µM)	40 µM	45 µM	0.76 µg/mL (≈ 1.99 µM)	0.1 µg/mL (≈ 0.262 µM)								
COc1cc([C@@H]2c3cc4c(cc3C[C@H]3COC(=O)[C@@H]32)OCO4)cc2c1OCO2 [AUSTROBAILIGNAN 1]							0.8 µM	1 µM			2.7 ×10⁻⁶ ug/ml	3.6 ×10⁻⁶ ug/ml	3.9 ×10⁻⁶ ug/ml	5.2 ×10⁻⁵ ug/ml	3 ×10⁻⁷ ug/ml	3.3 ×10⁻⁶ ug/ml	3.2 ×10⁻⁶ ug/ml	3.7 ×10⁻⁶ ug/ml
COc1cccc2c1C(=O)c1c(O)c3c(c(O)c1C2=O)C[C@@](O)(C(=O)CO)C[C@@H]3O[C@H]1C[C@H](N)[C@H](O)[C@H](C)O1 [DOXORUBICIN]	0.0025 µg/mL (≈ 0.0046 µM)	0.012 µg/mL (≈ 0.0221 µM)		0.02 µg/mL (≈ 0.0368 µM)		0.01 µg/mL (≈ 0.0184 µM)			0.0032 µg/mL (≈ 0.00589 µM)				3.1 ×10⁻⁴ ug/ml		2.8 ×10⁻⁴ ug/ml			5.6 ×10⁻⁴ ug/ml
COc1cc([C@@H]2c3cc4c(cc3[C@H](O)[C@H]3COC(=O)[C@H]23)OCO4)cc(OC)c1OC [PODOFILOX]							0.6 µM	1 µM			4.2 ×10⁻⁵ ug/ml	1.1 ×10⁻⁶ ug/ml	7.7 ×10⁻⁸ ug/ml	1.1 ×10⁻⁶ ug/ml	4.1 ×10⁻⁸ ug/ml	1.2 ×10⁻⁷ ug/ml	3.4 ×10⁻⁷ ug/ml	4.7 ×10⁻⁸ ug/ml
